Assays:
P388 [1] = test: Antitumor activity against mouse P388 cells allografted in CD2F1 mouse assessed as increase in mouse survival at 12.5 mg/kg, ip of total 9 doses starting 24 hrs post tumor inoculation measured on day 5 of inoculation relative to control; assay type: functional; conditions: route intraperitoneal
Summary of the method: (§1)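 Male CD2F1 mice inoculated ip with 6×10^6 P388 leukemia cells. Dosing was ip as a suspension in distilled water–Tween 80, nine daily doses starting 24 h after inoculation. Activity was read as median survival time of treated vs control mice (% T/C); % T/C ≥ 120 was considered significant. Groups were 6 mice.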

P388 [2] = test: Antitumor activity against mouse P388 cells allografted in CD2F1 mouse assessed as increase in mouse survival at 200 mg/kg, ip of total 9 doses starting 24 hrs post tumor inoculation measured on day 5 of inoculation relative to control; assay type: functional; conditions: route intraperitoneal; summary of the method: as §1
Mus musculus [3] = test: Toxicity in mouse P388 cells allografted CD2F1 mouse assessed as body weight loss at 12.5 mg/kg, ip of total 9 doses starting 24 hrs post tumor inoculation measured on day 5 of inoculation relative to control; assay type: organism-based; design: dose 12.5 mg/kg, route intraperitoneal; conditions: in vivo
Summary of the method: (§2)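 Male CD2F1 mice inoculated ip with 6×10^6 P388 leukemia cells. Compounds given ip as distilled water–Tween 80 suspension, nine daily doses starting 24 h after inoculation; six mice per dose group. Treated-minus-control body-weight change (T − C) and toxicity-day survivors recorded on day 5 (4 days after first dose).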

Mus musculus [4] = test: Toxicity in mouse P388 cells allografted CD2F1 mouse assessed as mouse survival at 100 mg/kg, ip of total 9 doses starting 24 hrs post tumor inoculation measured on day 5 of inoculation relative to control; assay type: organism-based; design: dose 100 mg/kg, route intraperitoneal; conditions: in vivo
Summary of the method: (§3)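 Male CD2F1 mice bearing ip P388 leukemia (6×10^6 cells) were dosed ip with nine daily doses in distilled water–Tween 80 suspension, starting 24 h after inoculation. Survivors per group of 6 were counted on day 5, i.e. 4 days after the first dose. Body-weight change of treated minus control mice was also recorded.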

Mus musculus [5] = test: Toxicity in mouse P388 cells allografted CD2F1 mouse assessed as body weight loss at 25 mg/kg, ip of total 9 doses starting 24 hrs post tumor inoculation measured on day 5 of inoculation relative to control; assay type: organism-based; design: dose 25 mg/kg, route intraperitoneal; conditions: in vivo; summary of the method: as §2
Mus musculus [6] = test: Toxicity in mouse P388 cells allografted CD2F1 mouse assessed as mouse survival at 50 mg/kg, ip of total 9 doses starting 24 hrs post tumor inoculation measured on day 5 of inoculation relative to control; assay type: organism-based; design: dose 50 mg/kg, route intraperitoneal; conditions: in vivo; summary of the method: as §3
Mus musculus [7] = test: Toxicity in mouse P388 cells allografted CD2F1 mouse assessed as body weight loss at 100 mg/kg, ip of total 9 doses starting 24 hrs post tumor inoculation measured on day 5 of inoculation relative to control; assay type: organism-based; design: dose 100 mg/kg, route intraperitoneal; conditions: in vivo; summary of the method: as §2
P388 [8] = test: Antitumor activity against mouse P388 cells allografted in CD2F1 mouse assessed as increase in mouse survival at 25 mg/kg, ip of total 9 doses starting 24 hrs post tumor inoculation measured on day 5 of inoculation relative to control; assay type: functional; conditions: route intraperitoneal; summary of the method: as §1
Mus musculus [9] = test: Toxicity in mouse P388 cells allografted CD2F1 mouse assessed as mouse survival at 25 mg/kg, ip of total 9 doses starting 24 hrs post tumor inoculation measured on day 5 of inoculation relative to control; assay type: organism-based; design: dose 25 mg/kg, route intraperitoneal; conditions: in vivo; summary of the method: as §3
Mus musculus [10] = test: Toxicity in mouse P388 cells allografted CD2F1 mouse assessed as mouse survival at 12.5 mg/kg, ip of total 9 doses starting 24 hrs post tumor inoculation measured on day 5 of inoculation relative to control; assay type: organism-based; design: dose 12.5 mg/kg, route intraperitoneal; conditions: in vivo; summary of the method: as §3
Mus musculus [11] = test: Toxicity in mouse P388 cells allografted CD2F1 mouse assessed as body weight loss at 50 mg/kg, ip of total 9 doses starting 24 hrs post tumor inoculation measured on day 5 of inoculation relative to control; assay type: organism-based; design: dose 50 mg/kg, route intraperitoneal; conditions: in vivo; summary of the method: as §2
Mus musculus [12] = test: Toxicity in mouse P388 cells allografted CD2F1 mouse assessed as body weight loss at 200 mg/kg, ip of total 9 doses starting 24 hrs post tumor inoculation measured on day 5 of inoculation relative to control; assay type: organism-based; design: dose 200 mg/kg, route intraperitoneal; conditions: in vivo; summary of the method: as §2
Mus musculus [13] = test: Toxicity in mouse P388 cells allografted CD2F1 mouse assessed as mouse survival at 200 mg/kg, ip of total 9 doses starting 24 hrs post tumor inoculation measured on day 5 of inoculation relative to control; assay type: organism-based; design: dose 200 mg/kg, route intraperitoneal; conditions: in vivo; summary of the method: as §3
P388 [14] = test: Antitumor activity against mouse P388 cells allografted in CD2F1 mouse assessed as increase in mouse survival at 100 mg/kg, ip of total 9 doses starting 24 hrs post tumor inoculation measured on day 5 of inoculation relative to control; assay type: functional; conditions: route intraperitoneal; summary of the method: as §1
P388 [15] = test: Antitumor activity against mouse P388 cells allografted in CD2F1 mouse assessed as increase in mouse survival at 50 mg/kg, ip of total 9 doses starting 24 hrs post tumor inoculation measured on day 5 of inoculation relative to control; assay type: functional; conditions: route intraperitoneal; summary of the method: as §1
P388 [16] = test: Antitumor activity against mouse P388 cells allografted in CD2F1 mouse assessed as increase in mouse survival at 15 mg/kg, ip of total 9 doses starting 24 hrs post tumor inoculation measured on day 5 of inoculation relative to control; assay type: functional; conditions: route intraperitoneal; summary of the method: as §1
Mus musculus [17] = test: Toxicity in mouse P388 cells allografted CD2F1 mouse assessed as body weight loss at 7.5 mg/kg, ip of total 9 doses starting 24 hrs post tumor inoculation measured on day 5 of inoculation relative to control; assay type: organism-based; design: dose 7.5 mg/kg, route intraperitoneal; conditions: in vivo; summary of the method: as §2
Mus musculus [18] = test: Toxicity in mouse P388 cells allografted CD2F1 mouse assessed as mouse survival at 15 mg/kg, ip of total 9 doses starting 24 hrs post tumor inoculation measured on day 5 of inoculation relative to control; assay type: organism-based; design: dose 15 mg/kg, route intraperitoneal; conditions: in vivo; summary of the method: as §3
Mus musculus [19] = test: Toxicity in mouse P388 cells allografted CD2F1 mouse assessed as body weight loss at 15 mg/kg, ip of total 9 doses starting 24 hrs post tumor inoculation measured on day 5 of inoculation relative to control; assay type: organism-based; design: dose 15 mg/kg, route intraperitoneal; conditions: in vivo; summary of the method: as §2
P388 [20] = test: Antitumor activity against mouse P388 cells allografted in CD2F1 mouse assessed as increase in mouse survival at 1.88 mg/kg, ip of total 9 doses starting 24 hrs post tumor inoculation measured on day 5 of inoculation relative to control; assay type: functional; conditions: route intraperitoneal; summary of the method: as §1
Mus musculus [21] = test: Toxicity in mouse P388 cells allografted CD2F1 mouse assessed as mouse survival at 1.88 mg/kg, ip of total 9 doses starting 24 hrs post tumor inoculation measured on day 5 of inoculation relative to control; assay type: organism-based; design: dose 1.88 mg/kg, route intraperitoneal; conditions: in vivo; summary of the method: as §3
P388 [22] = test: Antitumor activity against mouse P388 cells allografted in CD2F1 mouse assessed as increase in mouse survival at 30 mg/kg, ip of total 9 doses starting 24 hrs post tumor inoculation measured on day 5 of inoculation relative to control; assay type: functional; conditions: route intraperitoneal; summary of the method: as §1
Mus musculus [23] = test: Toxicity in mouse P388 cells allografted CD2F1 mouse assessed as body weight loss at 30 mg/kg, ip of total 9 doses starting 24 hrs post tumor inoculation measured on day 5 of inoculation relative to control; assay type: organism-based; design: dose 30 mg/kg, route intraperitoneal; conditions: in vivo; summary of the method: as §2
Mus musculus [24] = test: Toxicity in mouse P388 cells allografted CD2F1 mouse assessed as body weight loss at 3.75 mg/kg, ip of total 9 doses starting 24 hrs post tumor inoculation measured on day 5 of inoculation relative to control; assay type: organism-based; design: dose 3.75 mg/kg, route intraperitoneal; conditions: in vivo; summary of the method: as §2
Mus musculus [25] = test: Toxicity in mouse P388 cells allografted CD2F1 mouse assessed as mouse survival at 7.5 mg/kg, ip of total 9 doses starting 24 hrs post tumor inoculation measured on day 5 of inoculation relative to control; assay type: organism-based; design: dose 7.5 mg/kg, route intraperitoneal; conditions: in vivo; summary of the method: as §3
Mus musculus [26] = test: Toxicity in mouse P388 cells allografted CD2F1 mouse assessed as body weight loss at 1.88 mg/kg, ip of total 9 doses starting 24 hrs post tumor inoculation measured on day 5 of inoculation relative to control; assay type: organism-based; design: dose 1.88 mg/kg, route intraperitoneal; conditions: in vivo; summary of the method: as §2
P388 [27] = test: Antitumor activity against mouse P388 cells allografted in CD2F1 mouse assessed as increase in mouse survival at 3.75 mg/kg, ip of total 9 doses starting 24 hrs post tumor inoculation measured on day 5 of inoculation relative to control; assay type: functional; conditions: route intraperitoneal; summary of the method: as §1
P388 [28] = test: Antitumor activity against mouse P388 cells allografted in CD2F1 mouse assessed as increase in mouse survival at 7.5 mg/kg, ip of total 9 doses starting 24 hrs post tumor inoculation measured on day 5 of inoculation relative to control; assay type: functional; conditions: route intraperitoneal; summary of the method: as §1
Mus musculus [29] = test: Toxicity in mouse P388 cells allografted CD2F1 mouse assessed as mouse survival at 3.75 mg/kg, ip of total 9 doses starting 24 hrs post tumor inoculation measured on day 5 of inoculation relative to control; assay type: organism-based; design: dose 3.75 mg/kg, route intraperitoneal; conditions: in vivo; summary of the method: as §3
Mus musculus [30] = test: Toxicity in mouse P388 cells allografted CD2F1 mouse assessed as mouse survival at 30 mg/kg, ip of total 9 doses starting 24 hrs post tumor inoculation measured on day 5 of inoculation relative to control; assay type: organism-based; design: dose 30 mg/kg, route intraperitoneal; conditions: in vivo; summary of the method: as §3

CNC(=O)OCc1c(COC(=O)NC)c(-c2ccc(Sc3ccccc3)cc2)n(C)c1C
T/C (P388 [1]): 142% | T/C (P388 [2]): 108% | Activity (Mus musculus [3]): 0.9 g | Activity (Mus musculus [4]): Non-toxic | Activity (Mus musculus [5]): 2.1 g | Activity (Mus musculus [6]): Non-toxic | Activity (Mus musculus [7]): 3.3 g | T/C (P388 [8]): 146% | Activity (Mus musculus [9]): Non-toxic | Activity (Mus musculus [10]): Non-toxic | Activity (Mus musculus [11]): 2.1 g | Activity (Mus musculus [12]): 3 g | Activity (Mus musculus [13]): Non-toxic | T/C (P388 [14]): 171% | T/C (P388 [15]): 162%

CNC(=O)OCc1c(COC(=O)NC)c(-c2ccc(-c3ccccc3)cc2)n(C)c1C
T/C (P388 [16]): 153% | Activity (Mus musculus [17]): 2.2 g | Activity (Mus musculus [18]): Non-toxic | Activity (Mus musculus [19]): 3.1 g | T/C (P388 [20]): 135% | Activity (Mus musculus [21]): Non-toxic | T/C (P388 [22]): 144% | Activity (Mus musculus [23]): 3.6 g | Activity (Mus musculus [24]): 1.3 g | Activity (Mus musculus [25]): Non-toxic | Activity (Mus musculus [26]): 0.6 g | T/C (P388 [27]): 144% | T/C (P388 [28]): 144% | Activity (Mus musculus [29]): Non-toxic | Activity (Mus musculus [30]): Non-toxic
